In ChEMBL document CHEMBL4414551, “Design, Synthesis, and Biological Evaluation of Substituted 4,6-Dihydrospiro[[1,2,3]triazolo[4,5-b]pyridine-7,3'-indoline]-2',5(3H)-dione Analogues as Potent NS4B Inhibitors for the Treatment of Dengue Virus Infection” (J Med Chem, 2019):
Activity calls are given as the source filed them. The rule behind the calls is not given here.

Columns and labels:
dengue virus type 2 [1] = test: Antiviral activity against NS3 T606A mutant containing Dengue virus 2 isolate P12-II infected in human HuH7 cells using viral isolates selected by serial passaging in presence of DMSO incubated for 3 days by viral reduction assay; format: functional, organism-based; conditions: Huh-7, 72 h
dengue virus type 2 [2] = test: Antiviral activity against NS3 T606A mutant and NS4B V63M mutant containing Dengue virus 2 isolate P12-III infected in human HuH7 cells using viral isolates selected by serial passaging in presence of test compound incubated for 3 days by viral reduction assay; format: functional, organism-based; conditions: Huh-7, 72 h
dengue virus type 2 [3] = test: Antiviral activity against Dengue virus 2 NGC infected in human HuH7 replicon cells expressing Renilla luciferase and neomycin-resistance genes assessed as reduction in viral replication incubated for 48 hrs by luciferase reporter replicon-based assay; format: functional, organism-based; conditions: Huh-7, 48 h
How it was run: (§1)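 Huh7 cells stably carrying a Renilla luciferase/neomycin-resistance replicon (DENV-1 WestPac, DENV-2 NGC, DENV-3 D3MY05-34640 or DENV-4 D4MY01-22713). Cells seeded at 10k per well and incubated overnight at 37 °C, 5% CO2. Then exposed to 2-fold serial compound dilutions for 48 h, in duplicate. Luciferase read with a live-cell substrate. EC50 from four-parameter logistic fit.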

dengue virus type 4 [4] = test: Antiviral activity against Dengue virus 4 D4MY01-22713 infected in human HuH7 replicon cells expressing Renilla luciferase and neomycin-resistance genes assessed as reduction in viral replication incubated for 48 hrs by luciferase reporter replicon-based assay; format: functional, organism-based; conditions: D4MY01-22713, Huh-7, 48 h; how it was run: as §1
[5] = Cytotoxicity in human HuH7 replicon cells infected with Dengue virus 2 NGC assessed as reduction in cell viability incubated for 48 hrs by Cell-titer-Glo reagent based assay; set-up: species or system Huh-7
How it was run: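 Huh7 cells or Huh7 replicon cells plated, then held at 37 °C with 5% CO₂ overnight. Exposed to 2-fold serial compound dilutions for 48 h, in duplicate. Viability read with CellTiter-Glo and normalized to 0.45% DMSO wells set at 100%. CC50 from four-parameter logistic fit.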

dengue virus type 2 [6] = test: Antiviral activity against Dengue virus 2 isolate P0 infected in human HuH7 cells incubated for 3 days by viral reduction assay; format: functional, organism-based; conditions: isolate P0, Huh-7, 72 h
dengue virus type 2 [7] = test: (§2) Resistance index, ratio of EC50 for antiviral activity against NS4B V63M and P104S mutant containing Dengue virus 2 isolate P12-V infected in human HuH7 cells using viral isolates selected by serial passaging in presence of test compound incubated for 3 days by viral reduction assay to EC50 for antiviral activity against Dengue virus 2 isolate P0 infected in human HuH7 cells incubated for 3 days by viral reduction assay; format: functional
dengue virus type 2 [8] = test: as §2, with “V63M” for “V63M and P104S”, “P12-IV” for “P12-V”; format: functional
dengue virus type 2 [9] = test: Antiviral activity against NS3 T606A mutant containing Dengue virus 2 isolate P12-I infected in human HuH7 cells using viral isolates selected by serial passaging in presence of DMSO incubated for 3 days by viral reduction assay; format: functional, organism-based; conditions: Huh-7, 72 h
dengue virus type 2 [10] = test: (§3) Resistance index, ratio of EC50 for antiviral activity against NS3 T606A mutant containing Dengue virus 2 isolate P12-II infected in human HuH7 cells using viral isolates selected by serial passaging in presence of DMSO incubated for 3 days by viral reduction assay to EC50 for antiviral activity against Dengue virus 2 isolate P0 infected in human HuH7 cells incubated for 3 days by viral reduction assay; format: functional
dengue virus type 2 [11] = test: Antiviral activity against NS4B V63M and P104S mutant containing Dengue virus 2 isolate P12-V infected in human HuH7 cells using viral isolates selected by serial passaging in presence of test compound incubated for 3 days by viral reduction assay; format: functional, organism-based; conditions: Huh-7, 72 h
dengue virus type 2 [12] = test: as §3, with “P12-I” for “P12-II”; format: functional
dengue virus type 2 [13] = test: (§4) Resistance index, ratio of EC50 for antiviral activity against NS3 T606A mutant and NS4B V63M mutant containing Dengue virus 2 isolate P12-III infected in human HuH7 cells using viral isolates selected by serial passaging in presence of test compound incubated for 3 days by viral reduction assay to EC50 for antiviral activity against Dengue virus 2 isolate P0 infected in human HuH7 cells incubated for 3 days by viral reduction assay; format: functional
dengue virus type 1 [14] = test: Antiviral activity against Dengue virus 1 WestPac infected in human HuH7 replicon cells expressing Renilla luciferase and neomycin-resistance genes assessed as reduction in viral replication incubated for 48 hrs by luciferase reporter replicon-based assay; format: functional, organism-based; conditions: Huh-7, 48 h; how it was run: as §1
dengue virus type 3 = test: Antiviral activity against Dengue virus 3 D3MY05-34640 infected in human HuH7 replicon cells expressing Renilla luciferase and neomycin-resistance genes assessed as reduction in viral replication incubated for 48 hrs by luciferase reporter replicon-based assay; format: functional, organism-based; conditions: D3MY05-34640, Huh-7, 48 h; how it was run: as §1
dengue virus type 2 [15] = test: Antiviral activity against NS4B V63M mutant containing Dengue virus 2 isolate P12-IV infected in human HuH7 cells using viral isolates selected by serial passaging in presence of test compound incubated for 3 days by viral reduction assay; format: functional, organism-based; conditions: Huh-7, 72 h
dengue virus type 2 [16] = test: Antiviral activity against NS3 T606A mutant and NS4B V63L mutant containing Dengue virus 2 isolate P12-VI infected in human HuH7 cells using viral isolates selected by serial passaging in presence of test compound incubated for 3 days by viral reduction assay; format: functional, organism-based; conditions: Huh-7, 72 h
dengue virus type 2 [17] = test: as §4, with “V63L” for “V63M”, “P12-VI” for “P12-III”; format: functional
dengue virus type 4 [18] = test: Antiviral activity against Dengue virus 4 D4MY01-22713 infected in human HuH7 replicon cells expressing Renilla luciferase and neomycin-resistance genes assessed as reduction in viral replication up to 10 uM incubated for 48 hrs by luciferase reporter replicon-based assay; format: functional, organism-based; how it was run: as §1
dengue virus type 1 [19] = test: Antiviral activity against Dengue virus 1 WestPac infected in human HuH7 replicon cells expressing Renilla luciferase and neomycin-resistance genes assessed as reduction in viral replication up to 10 uM incubated for 48 hrs by luciferase reporter replicon-based assay; format: functional, organism-based; how it was run: as §1
dengue virus type 2 [20] = test: Inhibition of NS4B in Dengue virus 2 NGC infected in human HuH7 replicon cells lysates at 10 ujM incubated for 48 hrs by SDS-PAGE based pull down assay; format: subcellular; conditions: Lysate
How it was run: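 Huh7 cells, 4×10⁶ per T-75, infected next day with DENV-2 NGC at MOI 2.0 with 10 µM biotinylated probe, or 0.25% DMSO, for 48 h at 37 °C. Lysis in 20 mM Tris-HCl pH 7.5, 100 mM NaCl, 0.5% DDM with protease inhibitors. Lysate spiked with compound to 100 µM final, then streptavidin magnetic beads at 4 °C overnight. Bead eluates resolved on 12% SDS-PAGE; NS4B detected by anti-NS4B monoclonal Western blot.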

Structure (SMILES) | EC50 (dengue virus type 2 [3]) | EC50 (dengue virus type 4 [4]) | CC50 at 48 h [5] | EC50 (dengue virus type 1 [14]) | EC50 (dengue virus type 3) | other results
C[C@@H](c1ccc(Cl)cc1)n1nnc2c1NC(=O)C[C@]21C(=O)N(CCN(C)C)c2ccc(Cl)cc21 | 0.025 µM | > 5 µM | > 10 µM | > 5 µM | 0.002 µM | EC50 (dengue virus type 2 [1]): 0.056 µM; EC50 (dengue virus type 2 [2]): > 6 µM; EC50 (dengue virus type 2 [6]): 0.06 µM; Ratio EC50 (dengue virus type 2 [7]): >100; Ratio EC50 (dengue virus type 2 [8]): >100; EC50 (dengue virus type 2 [9]): 0.048 µM; Ratio EC50 (dengue virus type 2 [10]): 0.93; EC50 (dengue virus type 2 [11]): > 6 µM; Ratio EC50 (dengue virus type 2 [12]): 0.8; Ratio EC50 (dengue virus type 2 [13]): >100; EC50 (dengue virus type 2 [15]): > 6 µM; EC50 (dengue virus type 2 [16]): > 6 µM; Ratio EC50 (dengue virus type 2 [17]): >100
C[C@@H](c1ccc(Cl)cc1)n1nnc2c1NC(=O)C[C@]21C(=O)N(CCOC(=O)CCCCCCCNC(=O)CCCC[C@@H]2SC[C@@H]3NC(=O)N[C@@H]32)c2ccc(Cl)cc21 | 0.0414 µM | – | > 10 µM | – | 0.0167 µM | Activity (dengue virus type 4 [18]): inactive; Activity (dengue virus type 1 [19]): inactive; inhibition (dengue virus type 2 [20]): Active
C[C@@H](c1ccc(Cl)cc1)n1nnc2c1NC(=O)C[C@]21C(=O)N(CCN2CCCC2)c2ccc(Cl)cc21 | 0.038 µM | > 5 µM | > 10 µM | > 5 µM | 0.006 µM | –
C[C@@H](c1ccc(Cl)cc1)n1nnc2c1NC(=O)C[C@]21C(=O)N(C)c2ccc(Cl)cc21 | 0.019 µM | > 5 µM | > 10 µM | > 5 µM | 0.004 µM | –
C[C@@H](c1ccc(Cl)cc1)n1nnc2c1NC(=O)C[C@]21C(=O)N(CCN2CCN(C)CC2)c2ccc(Cl)cc21 | 0.3 µM | > 5 µM | > 10 µM | > 5 µM | 0.03 µM | –
C[C@@H](c1ccc(Cl)cc1)n1nnc2c1NC(=O)C[C@]21C(=O)N(CCCCCl)c2ccc(Cl)cc21 | 0.073 µM | > 5 µM | > 10 µM | > 5 µM | 0.019 µM | –
C[C@@H](c1ccc(Cl)cc1)n1nnc2c1NC(=O)C[C@]21C(=O)N(CCN2CCOCC2)c2ccc(Cl)cc21 | 0.075 µM | > 5 µM | > 10 µM | > 5 µM | 0.017 µM | –
C[C@@H](c1ccc(Cl)cc1)n1nnc2c1NC(=O)C[C@]21C(=O)N(CC2CC2)c2ccc(Cl)cc21 | 0.11 µM | > 5 µM | > 10 µM | 3.1 µM | 0.017 µM | –
C[C@@H](c1ccc(Cl)cc1)n1nnc2c1NC(=O)C[C@]21C(=O)N(Cc2ccccn2)c2ccc(Cl)cc21 | 0.02 µM | > 5 µM | > 10 µM | > 5 µM | 0.003 µM | –
C[C@@H](c1ccc(Cl)cc1)n1nnc2c1NC(=O)C[C@]21C(=O)N(CCCN2CCCCC2)c2ccc(Cl)cc21 | 0.13 µM | > 5 µM | > 10 µM | > 5 µM | 0.012 µM | –
C#CCN1C(=O)[C@]2(CC(=O)Nc3c2nnn3[C@@H](C)c2ccc(Cl)cc2)c2cc(Cl)ccc21 | 0.069 µM | > 5 µM | > 10 µM | > 5 µM | 0.003 µM | –
C[C@@H](c1ccc(Cl)cc1)n1nnc2c1NC(=O)C[C@]21C(=O)N(CCN2CCC2)c2ccc(Cl)cc21 | 0.067 µM | > 5 µM | > 10 µM | > 5 µM | 0.007 µM | –
CC(C)N1C(=O)[C@]2(CC(=O)N(C(C)C)c3c2nnn3[C@@H](C)c2ccc(Cl)cc2)c2cc(Cl)ccc21 | > 10 µM | 3 µM | > 10 µM | 3.8 µM | 1.5 µM | –
C[C@@H](c1ccc(Cl)cc1)n1nnc2c1NC(=O)C[C@@]21C(=O)N(CCOC(=O)CCCCCCCNC(=O)CCCC[C@@H]2SC[C@@H]3NC(=O)N[C@@H]32)c2ccc(Cl)cc21 | > 5 µM | – | > 10 µM | – | > 5 µM | inhibition (dengue virus type 2 [20]): inactive
C[C@@H](c1ccc(Cl)cc1)n1nnc2c1NC(=O)C[C@]21C(=O)N(Cc2ccncc2)c2ccc(Cl)cc21 | 0.072 µM | > 5 µM | > 10 µM | > 5 µM | 0.025 µM | –
C[C@@H](c1ccc(Cl)cc1)n1nnc2c1NC(=O)C[C@]21C(=O)N(CCCCCCN(C)C)c2ccc(Cl)cc21 | 0.9 µM | > 5 µM | > 10 µM | 1.5 µM | 0.066 µM | –
COc1cccc(CN2C(=O)[C@]3(CC(=O)Nc4c3nnn4[C@@H](C)c3ccc(Cl)cc3)c3cc(Cl)ccc32)c1 | 0.83 µM | 6.2 µM | > 10 µM | 2.6 µM | 0.087 µM | –
CCCN1C(=O)[C@]2(CC(=O)Nc3c2nnn3[C@@H](C)c2ccc(Cl)cc2)c2cc(Cl)ccc21 | 0.071 µM | > 5 µM | > 10 µM | 1.9 µM | 0.01 µM | –
C[C@@H](c1ccc(Cl)cc1)n1nnc2c1NC(=O)C[C@]21C(=O)N(CCCCCCCCN(C)C)c2ccc(Cl)cc21 | 0.49 µM | > 5 µM | > 10 µM | > 5 µM | 0.042 µM | –
C[C@@H](c1ccc(Cl)cc1)n1nnc2c1NC(=O)C[C@]21C(=O)N(Cc2cccnc2)c2ccc(Cl)cc21 | 0.029 µM | > 5 µM | > 10 µM | 3.2 µM | 0.021 µM | –
COc1cc(CN2C(=O)[C@]3(CC(=O)Nc4c3nnn4[C@@H](C)c3ccc(Cl)cc3)c3cc(Cl)ccc32)cc(OC)c1 | 3.1 µM | 7.4 µM | > 10 µM | 3.4 µM | 0.79 µM | –
C[C@@H](c1ccc(Cl)cc1)n1nnc2c1NC(=O)C[C@]21C(=O)N(Cc2ccccc2)c2ccc(Cl)cc21 | 0.15 µM | > 5 µM | > 10 µM | 2 µM | 0.02 µM | –
C[C@@H](c1ccc(Cl)cc1)n1nnc2c1NC(=O)C[C@]21C(=O)N(CCCBr)c2ccc(Cl)cc21 | 0.25 µM | 3.2 µM | > 10 µM | 2.4 µM | 0.076 µM | –
